Results collected from several papers.
Protocols differ between the studies behind these lines.
Target: Serine/threonine-protein kinase NLK (NLK, Homo sapiens, UniProt Q9UBE8)
Sequence (Q9UBE8 1-527, as in one of the studies): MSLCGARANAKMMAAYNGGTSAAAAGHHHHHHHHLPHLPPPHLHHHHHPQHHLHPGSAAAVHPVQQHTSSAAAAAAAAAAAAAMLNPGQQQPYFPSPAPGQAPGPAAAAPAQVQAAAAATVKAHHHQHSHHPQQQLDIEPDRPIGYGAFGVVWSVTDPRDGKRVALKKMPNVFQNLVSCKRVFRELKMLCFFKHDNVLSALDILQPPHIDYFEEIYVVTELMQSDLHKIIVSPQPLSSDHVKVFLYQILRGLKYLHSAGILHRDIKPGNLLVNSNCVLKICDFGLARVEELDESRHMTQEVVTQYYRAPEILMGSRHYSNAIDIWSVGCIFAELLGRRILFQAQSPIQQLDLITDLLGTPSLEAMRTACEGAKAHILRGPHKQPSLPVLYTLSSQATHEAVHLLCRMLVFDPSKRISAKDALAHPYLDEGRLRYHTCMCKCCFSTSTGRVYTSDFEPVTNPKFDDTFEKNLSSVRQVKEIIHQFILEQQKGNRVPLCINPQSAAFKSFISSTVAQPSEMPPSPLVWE

| SMILES | read-out | mode | method | tested at | quantity | value |
| --- | --- | --- | --- | --- | --- | --- |
| CCN(CC)CCNC(=O)c1c(C)[nH]c(/C=C2\C(=O)Nc3ccc(F)cc32)c1C | enzyme activity | inhibitor | – | 0.3 µM | inhibition | -7% |
| CSc1cccnc1N1CCN(Cc2nc3ccccc3[nH]2)CC1 | binding | – | competition with immobilised ligand | 1 µM | remaining binding | 100% |
| Cc1ccc(Nc2nccc(N(C)c3ccc4c(C)n(C)nc4c3)n2)cc1S(N)(=O)=O | enzyme activity | inhibitor | – | 0.3 µM | inhibition | 19% |
| Cn1cncc1C1=CN(c2ncnc3[nH]cnc23)CCS1 | enzyme activity | inhibitor | radiometric | 2 µM | inhibition | 43% |
| O=C1Nc2ccc(Cl)cc2C1=Cc1cc(Cl)c(O)c(Cl)c1 | cell-free assay | – | – | 0.5 µM | remaining signal | 38.9% |
| C[C@H](c1ccnc(Nc2nc3ccc(-c4cc(N(C)C)ncn4)cc3[nH]2)c1)N1CCN(C(=O)CC(F)(F)F)CC1 | cell-free assay | – | competition with immobilised ligand | 0.1 µM | remaining binding | 88% |
| O=C(Nc1cnn(-c2csc(C(=O)NC3COC3)c2)c1)Nc1c(F)cccc1Cl | enzyme activity | inhibitor | – | 5 µM | remaining activity | 87.4% |
| CCCOc1ccc(OC)c(F)c1C(=O)c1ccc(C(=O)N[C@@H]2CNC[C@H]2NC(=O)c2ccc3[nH]ncc3c2)cc1 | enzyme activity | inhibitor | – | 10 µM | remaining activity | 59% |
| Cc1sc(C(=O)NC2COC2)cc1-n1cc(NC(=O)Nc2c(F)cccc2Cl)cn1 | enzyme activity | inhibitor | – | 10 µM | remaining activity | 85.2% |
| N#CCCc1ccc2c(c1)-c1[nH]c3ccc([N+](=O)[O-])cc3c1CC(=O)N2 | cell-free assay | – | – | 0.5 µM | remaining signal | 89.7% |
| CC(C)(O)[C@H]1CC[C@H](Nc2ccc3ncc(-c4cccc(C(F)(F)F)c4)n3n2)CC1 | enzyme activity | inhibitor | – | 1 µM | remaining activity | 93.3% |
| NS(=O)(=O)c1cc(NC(=O)Cc2ccccc2)ccc1Oc1cccc(Cl)c1 | cell-free assay | – | competition with immobilised ligand | 1 µM | remaining binding | 100% |
| CCCS(=O)(=O)Nc1ccc(F)c(C(=O)c2c[nH]c3ncc(-c4ccc(Cl)cc4)cc23)c1F | enzyme activity | inhibitor | – | 1 µM | inhibition | < 10% |
| CC(=O)C1=C(C)N(c2cccc(C(F)(F)F)c2)C(=O)N[C@@H]1c1ccc(C#N)nc1 | cell-free assay | – | competition with immobilised ligand | 1 µM | remaining binding | 93% |
| Nc1ncnc2occ(-c3ccc(NC(=O)Nc4cc(C(F)(F)F)ccc4F)cc3)c12 | cell-free assay | – | – | 20 µM | remaining signal | 19% |
| CS(=O)(=O)c1cc(C2(NC(=O)c3cncc4c3cnn4-c3ccc(F)cc3)CC2)ccn1 | cell-free assay | – | competition with immobilised ligand | 1 µM | remaining binding | 100% |
| CC(C)(C)c1nc(-c2cccc(NS(=O)(=O)c3c(F)cccc3F)c2F)c(-c2ccnc(N)n2)s1 | enzyme activity | inhibitor | radiometric | 1 µM | remaining activity | 78% |
| Fc1cccc(-n2cnc3c(NCc4nc5c(F)c(F)ccc5[nH]4)nc(N4CCOCC4)nc32)c1 | binding | – | competition with immobilised ligand | 10 µM | binding vs control | 98% |
| O=S(=O)(NC1CCC(c2cc(F)ccc2F)(S(=O)(=O)c2ccc(Cl)cc2)CC1)C(F)(F)F (stereo not shown) | cell-free assay | – | competition with immobilised ligand | 1 µM | remaining binding | 100% |
